Values after ≈ are worked out from the molar mass of the structure shown. Active and inactive are the calls of the source. The rule behind the calls is not given here.
Columns and labels:
HeLa [1] = assay: Antitumor activity against human HeLa cells after 72 hrs by MTS assay; assay type: functional, cell-based
Procedure, shortened: (§1)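 HeLa or MCF-7 cells were grown in Eagle's MEM with Earle's salts, 2 mM L-glutamine, 1.0 mM pyruvate, 0.1 mM NEAA and 10% FBS. MCF-7 medium also had 0.01 mg/mL insulin. Cells were seeded at 10⁴/well and dosed at 24 h, giving final 5, 10, 50, 100 µg/mL in 2.5% DMSO. After 72 h, MTS was read at 3 h with pre-reagent absorbance subtracted. Triplicates were compared with 2.5% DMSO controls.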

MCF7 = assay: Antitumor activity against human MCF7 cells after 72 hrs by MTS assay; assay type: functional, cell-based; procedure, shortened: as §1
HeLa [2] = assay: Antitumor activity against human HeLa cells assessed as cell viability at 50 ug/ml after 72 hrs by MTS assay; assay type: functional; conditions: read-out: Activity; procedure, shortened: as §1
HeLa [3] = assay: Antitumor activity against human HeLa cells assessed as cell viability at 5 ug/ml after 72 hrs by MTS assay; assay type: functional; conditions: read-out: Activity; procedure, shortened: as §1
HeLa [4] = assay: Antitumor activity against human HeLa cells assessed as cell viability at 10 ug/ml after 72 hrs by MTS assay; assay type: functional; conditions: read-out: Activity; procedure, shortened: as §1
HeLa [5] = assay: Antitumor activity against human HeLa cells assessed as cell viability at 100 ug/ml after 72 hrs by MTS assay; assay type: functional; conditions: read-out: Activity; procedure, shortened: as §1

Structure (SMILES) | IC50 (HeLa [1]) | Activity (MCF7) | viability at 50 µg/mL (HeLa [2]) | viability at 5 µg/mL (HeLa [3]) | viability at 10 µg/mL (HeLa [4]) | viability at 100 µg/mL (HeLa [5])
CCNC(=S)Nc1c2ccoc2c(OC)c2oc(=O)ccc12 | 23 µg/mL (≈ 72.2 µM) | inactive | 35% | 101% | 70% | 41%
COc1c2occc2c(NC(=S)NCc2ccccc2)c2ccc(=O)oc12 | 7.5 µg/mL (≈ 19.7 µM) | inactive | 34% | 74% | 56% | 35%
COc1c2occc2cc2ccc(=O)oc12 [METHOXSALEN] | 7.6 µg/mL (≈ 35.2 µM) | inactive | 21% | 62% | 51% | 16%
COc1c2occc2c(N2C(=O)CSC2c2ccc(Br)cc2)c2ccc(=O)oc12 (stereo not given) | 40 µg/mL (≈ 84.7 µM) | inactive | 26% | 82% | 91% | 26%
COc1c2occc2c(/N=C/c2cccs2)c2ccc(=O)oc12 | 7.2 µg/mL (≈ 22.1 µM) | inactive | 32% | 70% | 53% | 28%

— ChEMBL document CHEMBL1152898, “Synthesis and antitumor activity of some new xanthotoxin derivatives” (Eur J Med Chem, 2009)
